The values that follow come from article PMC6398930 (Bioorganic & medicinal chemistry letters, 2019).

The structures appear in SMILES notation. Some results are limits rather than exact numbers.

The target of one series is T1, GIRK1/2 (Homo sapiens, UniProt P48051+P48549).
T1 sequence (P48549 1-501): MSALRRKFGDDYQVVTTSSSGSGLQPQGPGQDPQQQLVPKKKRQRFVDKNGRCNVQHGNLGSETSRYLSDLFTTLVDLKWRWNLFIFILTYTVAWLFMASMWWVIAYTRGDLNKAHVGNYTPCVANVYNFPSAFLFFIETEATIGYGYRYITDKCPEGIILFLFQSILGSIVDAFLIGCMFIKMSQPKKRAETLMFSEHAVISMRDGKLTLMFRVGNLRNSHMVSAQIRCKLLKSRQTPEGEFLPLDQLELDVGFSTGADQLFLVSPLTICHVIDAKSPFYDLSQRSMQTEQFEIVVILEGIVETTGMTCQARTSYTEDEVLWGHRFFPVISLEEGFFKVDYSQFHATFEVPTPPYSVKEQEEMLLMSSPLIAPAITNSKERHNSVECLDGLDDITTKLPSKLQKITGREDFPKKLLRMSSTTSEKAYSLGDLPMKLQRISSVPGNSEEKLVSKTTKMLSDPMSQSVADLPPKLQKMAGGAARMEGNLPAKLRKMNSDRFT
T1 sequence (P48051 1-423): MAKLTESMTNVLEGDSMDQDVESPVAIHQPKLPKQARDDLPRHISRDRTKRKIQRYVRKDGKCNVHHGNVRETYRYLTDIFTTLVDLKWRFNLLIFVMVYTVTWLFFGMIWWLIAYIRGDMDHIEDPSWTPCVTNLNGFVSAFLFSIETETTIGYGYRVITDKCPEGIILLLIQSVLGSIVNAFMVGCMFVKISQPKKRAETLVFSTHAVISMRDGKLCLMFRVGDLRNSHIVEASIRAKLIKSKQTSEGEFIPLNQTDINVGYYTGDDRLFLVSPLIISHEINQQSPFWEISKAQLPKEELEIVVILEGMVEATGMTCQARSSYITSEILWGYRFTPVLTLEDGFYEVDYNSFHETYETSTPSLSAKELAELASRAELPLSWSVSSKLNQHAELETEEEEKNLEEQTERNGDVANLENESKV
Kind of series: Thallium flux assay, GIRK1/2 expressing HEK293 cells. The format is cell-based. The conditions noted are these: for Selectivity GIRK1/2 vs GIRK1/4 (in words): thallium flux; for Loss of GIRK1/2 potency/activity relative to 15a: compared with parent amide/phenyl compound 15a.

Series [1] is described as follows: Intrinsic and predicted hepatic clearance in human liver microsomes. The format is in vitro ADME. Summed up: (§1)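 Part of an outsourced Tier 1 in vitro DMPK panel. Intrinsic clearance was measured in liver microsomes from the species named in each line and scaled. Predicted hepatic clearance was derived from the same microsomal experiments.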
Series [2] in a line: Intrinsic and predicted hepatic clearance in mouse liver microsomes. The format is in vitro ADME. As to conditions: for CLint scaled / Predicted hepatic clearance mCLHEP: mouse, liver microsomes. Summed up:
as §1

The nature of series [3]: Plasma unbound fraction, mouse plasma. It counts as in vitro ADME.
Series [4] in a line: Stability in Human Liver S9 fractions. It counts as in vitro ADME.

Take `Cc1cc(NC(=O)Cn2nnc(-c3ccccc3)n2)n(CC2CCCCC2)n1` [15q]: the “Selectivity GIRK1/2 vs GIRK1/4 (in words)” value at GIRK1/2 is “lost selectivity between GIRK1/2 and GIRK1/4”. Further, the CLint scaled (as a rule, a measure of how fast metabolising enzymes remove a compound, apart from limits set by blood flow) was 753 mL/min/kg in series [1] (human, liver microsomes) and more than 5930 mL/min/kg in series [2].
Regarding `Cc1cc(NC(=O)Nc2ccc(F)c(F)c2)n(Cc2ccccc2)n1` [compound 1, reference compound], the “Selectivity GIRK1/2 vs GIRK1/4 (in words)” value at GIRK1/2 was “activate GIRK1/2 preferentially over GIRK1/4”.
Take `Cc1cc(NC(=O)Cn2cc(-c3ccccc3)nn2)n(C2CCCCC2)n1` [17a]: the intrinsic clearance (CLint scaled) in series [1] (human, liver microsomes) was 54.6 mL/min/kg; in series [2], 596 mL/min/kg.
The like results for `Cc1cc(NC(=O)Cn2nnc(-c3ccccc3)n2)n(C2CCC(F)(F)CC2)n1` [15d] were, in that order, 77.3 mL/min/kg and 723 mL/min/kg.
As for `Cc1cc(NC(=O)Cn2nnc(-c3ccc(Cl)c(Cl)c3)n2)n(C2CCCCC2)n1` [16d], the CLint scaled in series [1] (human, liver microsomes) is 99.9 mL/min/kg; in series [2], 489 mL/min/kg.
For the molecule `Cc1cc(NC(=S)Cn2nnc(-c3ccccc3)n2)n(C2CCCCC2)n1` [15b], the “Loss of GIRK1/2 potency/activity relative to 15a” value on GIRK1/2 is approximately 7 fold. The CLint scaled in series [1] (human, liver microsomes) was 346 mL/min/kg. In series [2], the intrinsic clearance (CLint scaled) was more than 5930 mL/min/kg and the “Predicted hepatic clearance mCLHEP” value is reported as more than 88.7 mL/min/kg. Besides, in series [3], the “Recovery in mouse plasma (in words)” value was “poor recovery”.
In the case of `Cc1cc(NC(=O)Cn2nncc2-c2ccccc2)n(C2CCCCC2)n1` [17b], the intrinsic clearance (CLint scaled) was 209 mL/min/kg in series [1] (human, liver microsomes) and 3490 mL/min/kg in series [2].
Take `Cc1cc(NC(=O)Cn2nnc(-c3cccc(F)c3)n2)n(C2CCCCC2)n1` [16g]: on GIRK1/2, the “Selectivity GIRK1/2 vs GIRK1/4 (in words)” value is recorded as “more selective for GIRK1/2 vs. GIRK1/4”. The intrinsic clearance (CLint scaled) was 162 mL/min/kg in series [1] (human, liver microsomes) and 2710 mL/min/kg in series [2].
In the case of `Cc1cc(NC(=O)Cn2nnc(-c3ccccc3)n2)n(C2CCCCC2)n1` [15a], the CLint scaled in series [1] (human, liver microsomes) was 186 mL/min/kg; in series [2] it was 2920 mL/min/kg.
`Cc1cc(NC(=O)Cn2ccc(-c3ccccc3)n2)n(C2CCCCC2)n1` [17e]: the “GIRK1/2 potency, fold less potent than 17f” value on GIRK1/2 (17e vs 17f) is ~ 8 fold.
`Cc1cc(NC(=O)Cn2nnc(-c3ccccc3)n2)n(C2CCS(=O)(=O)C2)n1` (stereo not shown) [15k]: the “Stability in human liver microsomes (in words)” value in series [1] is on record as “stable”. For the same molecule, in series [1] (human, liver microsomes), the CLint scaled is less than 23.1 mL/min/kg and the “Predicted hepatic clearance hCLHEP” value is recorded as less than 10.7 mL/min/kg. In series [2], the “Stability in mouse liver microsomes (in words)” value is given as “stable”, the intrinsic clearance (CLint scaled) was less than 49.5 mL/min/kg and the “Predicted hepatic clearance mCLHEP” value is recorded as less than 31.9 mL/min/kg. The “Stability in human S9 fractions (in words)” value in series [4] is on record as “stable”. In addition, the “CLHEP in Human Liver S9 fractions” value in series [4] (human liver S9) is listed as less than 1.0 mL/min/kg. This molecule also showed a CLint scaled in series [4] (human, liver S9 fractions) of 2.6 mL/min/kg.
Turning to `Cc1cc(NC(=O)Cn2nnc(-c3cccnc3)n2)n(C2CCCCC2)n1` [16a], the “Loss of GIRK1/2 potency/activity relative to 15a” value on GIRK1/2 is recorded as more than 20 fold.
For the molecule `Cc1cc(NC(=O)Cn2nnc(-c3ccccn3)n2)n(C2CCCCC2)n1` [16b], on GIRK1/2, the “Loss of GIRK1/2 potency/activity relative to 15a” value was more than 20 fold.
